Activity calls are given as the source filed them. The calls are words filed in the database; no cut-off is given here.
Assays:
[1] = species: Papio papio; assay: Inhibition of MAO-B in baboon liver mitochondrial fraction using MMTP substrate at 300 uM
[2] = Antiapoptotic activity against serum deprivation-induced human SK-N-BE(2) cells assessed as viable cells at 10 uM after 36 hrs incubation by DePsipher agent relative to control; assay type: functional
In short: (§1)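 SK-N-BE(2) neuroblastoma cells grown in F12 with 10% FBS, Pen/Strep and fungizone at 37 °C. At 80% confluency they were serum-deprived for 24 h, then seeded at 1 x 10^6 cells per 2 mL serum-deprived medium containing compound in DMSO (1.25% v/v final). Cells were incubated 36 h, stained with DePsipher dye 20 min at 37 °C and run by flow cytometry (50 000 events; FL-1 green, FL-2 red). % viable = (Q1+Q2)/(Qtotal−Q3) x 100. Tests in triplicate.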

[3] = Antiapoptotic activity against serum deprivation-induced human SK-N-BE(2) cells assessed as improvement in cell health at 1 mM to 10 uM after 36 hrs incubation by DePsipher agent relative to 1.25% DMSO; assay type: functional
In short: as §1

[4] = Antiapoptotic activity against serum deprivation-induced human SK-N-BE(2) cells assessed as apoptotic cells at 1 mM to 10 uM after 36 hrs incubation by DePsipher agent relative to 1.25% DMSO; assay type: functional
In short: as §1

[5] = Antiapoptotic activity against serum deprivation-induced human SK-N-BE(2) cells assessed as improvement in cell health at 1 mM to 10 uM after 36 hrs incubation by DePsipher agent relative to non-induced cells; assay type: functional
In short: as §1

| SMILES | inhibition [1] | Activity [2] | Activity [3] | Activity [4] | improvement in cell health [5] |
| --- | --- | --- | --- | --- | --- |
| C#CCN(C)[C@H](C)Cc1ccccc1 | 93.3% | 77% | – | – | – |
| C#CCN(CC#C)C12CC3CC(CC(C3)C1)C2 | 14% | 68% | 9% | – | – |
| OC1(C#Cc2ccccc2)C2C3CC4C5C3CC2C5C41 (racemic) | 73.3% | 98% | 9% | 2.8% | Active |
| C#CCNC12OC3C4C5CC(C6C5C3(C)C61)C42 (racemic) | 11.7% | 97% | 9% | – | Active |
| C#CCNC12OC3C4C5CC(C6C5C3C61)C42 (racemic) | inactive | 88% | 9% | – | – |
| C#CCN | 19.9% | 79% | – | – | – |
| C#CCN1C2C3C4CC5C6C4C2C6C1(O)C53 (racemic) | 5.83% | 93% | 9% | – | Active |
| C#CCN(Cc1ccccc1)C12CC3CC(CC(C3)C1)C2 | 20.1% | 70% | 9% | – | – |
| c1ccc(CNC23OC4C5C6CC(C7C6C4C72)C53)cc1 (stereo not drawn) | 14.6% | 67% | 9% | – | – |
| C#CC12OC3(O)C4C5CC(C6C5C3(C)C61)C42 (racemic) | inactive | 100% | 9% | 0.5% | Active |
| COCCOC(=O)C1=C(C)NC(C)=C(C(=O)OC(C)C)C1c1cccc([N+](=O)[O-])c1 (stereo not drawn) | – | inactive | – | – | – |
| C#CCN1C2C3C4CC5C6C4C2C6(C)C1(O)C53 (racemic) | 10.8% | 67% | 9% | – | – |
